# Most compounds without a hit are left out; they make up all but 2.5% or so of the library.
# MBD2 DNA inh = inhibitors of MBD2 binding to methylated DNA, primary screen, biochemical, TR-FRET, DNA-binding domain, human; MBD2 binding to methylated oligonucleotide; inhibition, % at 4.4 µM; hit rate 0.31% among 370,000; AID 686964, 2013; in the data active means inhibition above about 13%
# SUMO1-SIM PPI = modulators of SUMO1 protein-protein interactions, primary screen, biochemical, uHTS. Small ubiquitin-related modifier 1 (Homo sapiens), P63165. SUMO1 binding to a labelled peptide, TR-FRET, 1 h. inhibition, % at 20 µM. hit rate 0.33% among 360,000; in the data active means inhibition above about 37%
# Pemphigus Ab inh = inhibitors of pemphigus antibody binding to DSG3, primary screen, biochemical, bead-based, flow cytometry, scFv-GFP; binding (percent of control), % at 10 µM; hit rate 0.48% among 310,000; Desmoglein-3 (Homo sapiens), P32926; DSG3-coupled beads, scFv-anti-DSG3-GFP binding; stronger effect = lower value;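 active means binding more than 3 SD below its plate's average and above zero; inconclusive means below that plate limit but binding exactly zero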
# Target sequence (P32926 whole entry, looked up): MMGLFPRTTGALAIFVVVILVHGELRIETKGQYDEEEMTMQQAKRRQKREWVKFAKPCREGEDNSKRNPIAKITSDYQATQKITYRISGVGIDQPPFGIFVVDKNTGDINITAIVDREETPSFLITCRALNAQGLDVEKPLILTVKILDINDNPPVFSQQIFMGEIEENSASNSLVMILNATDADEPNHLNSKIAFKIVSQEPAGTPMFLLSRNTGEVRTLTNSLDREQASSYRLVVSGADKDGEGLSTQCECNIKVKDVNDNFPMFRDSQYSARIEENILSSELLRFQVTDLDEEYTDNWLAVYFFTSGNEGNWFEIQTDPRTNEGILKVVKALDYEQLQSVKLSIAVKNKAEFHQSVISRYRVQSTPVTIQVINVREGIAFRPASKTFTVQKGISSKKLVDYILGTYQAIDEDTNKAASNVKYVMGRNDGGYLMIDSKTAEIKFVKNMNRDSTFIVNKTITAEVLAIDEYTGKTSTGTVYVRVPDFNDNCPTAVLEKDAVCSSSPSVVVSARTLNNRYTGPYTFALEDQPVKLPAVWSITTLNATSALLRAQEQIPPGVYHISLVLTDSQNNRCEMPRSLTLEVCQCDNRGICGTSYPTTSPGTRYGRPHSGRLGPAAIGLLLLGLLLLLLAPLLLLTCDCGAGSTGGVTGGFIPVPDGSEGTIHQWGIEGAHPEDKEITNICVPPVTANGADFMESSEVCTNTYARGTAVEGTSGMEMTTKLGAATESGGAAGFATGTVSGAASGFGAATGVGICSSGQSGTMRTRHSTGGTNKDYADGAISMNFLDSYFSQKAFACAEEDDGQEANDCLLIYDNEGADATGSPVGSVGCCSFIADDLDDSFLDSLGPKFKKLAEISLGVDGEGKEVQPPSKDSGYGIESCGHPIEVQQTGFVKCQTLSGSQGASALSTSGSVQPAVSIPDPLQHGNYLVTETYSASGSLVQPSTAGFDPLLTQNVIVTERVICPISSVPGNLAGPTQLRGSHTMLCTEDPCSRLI
# UHRF1 binding = UHRF1 methylated DNA binding inhibitors, primary screen, counter-screen for MBD2 inhibitor project, biochemical, TR-FRET, human UHRF1, single concentration; E3 ubiquitin-protein ligase UHRF1 (Homo sapiens), Q96T88; UHRF1 binding to methylated oligo; inhibition, % at 4.4 µM; hit rate 0.75% among 370,000; AID 687016, 2013; in the data active means inhibition above about 21%;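 further: UHRF1 SRA domain binding a hemimethylated CpG hairpin DNA probe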
# DNMT1 block = human DNMT1 methyltransferase inhibitors, primary screen, biochemical, molecular beacon, fluorescence, HinP1I cleavage, uHTS. DNA (cytosine-5)-methyltransferase 1 (Homo sapiens), P26358. inhibition (reported as % activation of signal), % at 10 µM. hit rate 0.83% among 360,000; in the data active means inhibition above about 50%
# NS3 helicase inh = inhibitors of HCV NS3 helicase, primary screen, biochemical, Cy5 molecular beacon fluorescence. Hepatitis C virus NS3 helicase. NS3 helicase DNA unwinding. inhibition, % at 10.9 µM. hit rate 0.56% among 290,000. AID 1800, 2009;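 active means inhibition above the mean of all tested compounds plus 3 SD, set per campaign, cut at about 35% in these data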
#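 Material: hepatitis C virus NS3 helicase domain fragment enzyme; measured by: Cy5 fluorescence, 0 and 60 min reads; control set: DMSO and thioflavine S; incubation: 60 min unwinding reaction at 25 °C after ATP addition; read-out basis: % inhibition from 60/0 min fluorescence ratio, DMSO 0%, thioflavine S 100%; repeats: singlicate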
# DNMT1 inh conf = DNMT1 methyltransferase inhibitor retest, confirmation, biochemical, molecular beacon, fluorescence, single concentration. shares compounds with DNMT1 block. DNMT1 molecular beacon HinP1I cleavage. inhibition, % at 10 µM. hit rate 8% among 2,300. AID 602385, 2012;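 active means average inhibition of at least 30% in the single-concentration confirmation test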
# DNMT1 interf = counter-screen for DNMT1 inhibitors: spectral interference. shares compounds with DNMT1 block. DNMT1 molecular beacon spectral interference counterscreen, fluorescence 485/520. activation (fluorescence interference), % at 10 µM. hit rate 1% among 2,300;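 active means activation of at least 30% at 10 µM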;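 further: DNMT1 catalytic domain with a HinP1I cleavage step and a FAM/dabcyl DNA beacon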
# A number is an active result; i = inactive; ? = inconclusive; nt = no result shown.
SMILES,MBD2 DNA inh,SUMO1-SIM PPI,Pemphigus Ab inh,UHRF1 binding,DNMT1 block,NS3 helicase inh,DNMT1 inh conf,DNMT1 interf
Cc1ccc(S(=O)(=O)N(CC(=O)N/N=C/c2cccc(Cl)c2)c2cccc3cccnc23)cc1,i,i,i,i,53,i,i,i
CC(=Cc1ccccc1)C=C1SC(=S)N(CCCC(=O)Nc2ccc(C(=O)O)cc2)C1=O,i,i,nt,i,i,nt,nt,nt
O=C(Nc1ccc(N2CCN(c3ccc(C(F)(F)F)cn3)CC2)nc1)c1cccs1,i,i,i,i,52,i,i,i
Cc1ccc(-c2cc(C(F)F)nc3sc4c(=O)[nH]cnc4c23)cc1,i,i,nt,i,61,nt,i,i
CCn1c(SCC(=O)NC2CCCC2)nnc1-c1ccco1,i,i,nt,i,i,i,nt,nt
O=C(O)c1cccc(-c2ccc(/C=N/Nc3ccc([N+](=O)[O-])cc3)o2)c1,i,i,i,i,i,i,nt,nt
CC(=O)Nc1ccc(OC(F)(F)C(F)F)c(NC(C)=O)c1,i,i,i,i,i,i,nt,nt
COC(=O)c1ccccc1NC(=O)c1cc2ncc(Br)cn2n1,i,i,nt,i,68,i,i,i
C[C@@H]1CN([C@@H](C)CO)C(=O)CCCn2nncc2CO[C@H]1CN(C)Cc1ccccc1,i,i,nt,i,i,nt,nt,nt
CCOC(=O)C1CCCN(C(=O)c2cc3c(=O)n4ccccc4nc3s2)C1 (stereo not drawn),i,i,i,i,87.4,i,i,i
CCOc1ccc(-c2nnc3sc(COc4ccc(Cl)cc4)nn23)cc1,i,i,i,i,58,i,i,i
O=C(Nc1ccc(N2CCCC2)cc1)C(c1ccccc1)c1ccccc1,i,i,i,i,73,i,i,i
Nc1cc(S(=O)(=O)Nc2ccc(Cl)cc2)ccc1N1CCOCC1,i,i,i,i,169,i,i,i
Cc1ccc(NC(=O)Nc2cccc(C)n2)cc1,i,i,i,i,i,i,nt,nt
COc1ccc(/C=N/Nc2ccc([N+](=O)[O-])cc2S(=O)(=O)N2CCN(C)CC2)cc1,i,i,i,i,56,i,i,i
CC1=CCC(C(=O)O)C(C(=O)NC2CCCCC2)C1 (stereo not drawn),i,51,i,i,79,i,i,i
C=CCCC(=O)N[C@H]1CC[C@@]23CCCN2C(=O)CCC[C@H]3[C@H]1CCC,i,nt,nt,i,nt,nt,nt,nt
CC1NC(=O)NC1CCCCCC(=O)Nc1ccc(F)cc1 (stereo not drawn),i,i,i,i,i,i,nt,nt
Cc1ccc2c(CC(=O)OCc3csc(C)n3)coc2c1,i,i,nt,i,i,i,nt,nt
Cn1nnc2cc(NC(=O)NCc3ccc4c(c3)OCO4)ccc21,i,i,i,i,i,i,nt,nt
Cc1cc(C)cc(-n2ccnc2SCC(=O)O)c1,i,i,i,i,i,i,nt,nt
COc1ccc2c(c1OC)C(=O)N1c3ccccc3N=C(c3ccc([N+](=O)[O-])cc3)CC21 (stereo not drawn),i,i,i,i,62,i,i,i
COc1cc(OC)cc(-c2c(-c3cccs3)c3cc(-c4ccc(OCc5ccccc5)cc4)ccc3n2C)c1,i,i,nt,i,52,nt,i,i
NC1=C(Cl)C(=O)c2ccccc2C1=O,i,i,nt,i,i,nt,nt,nt
CC1CCCCC1NC(=O)COC(=O)c1c2c(nc3ccccc13)/C(=C\c1ccco1)CC2 (stereo not drawn),i,i,i,i,85,nt,i,i
Cc1cc(F)ccc1C(O)c1ncc(-c2ccc(Oc3ccccc3)cc2)[nH]1 (stereo not drawn),i,i,nt,i,i,nt,nt,nt
O=C1NN(c2ccccc2)C(=O)/C1=C/c1ccc(Sc2ccc(Cl)cc2)o1,i,i,i,i,88.3,i,i,i

# Compound activity as filed in PubChem BioAssay.
